Like-named read-outs stand apart in the source and are kept apart here.
Assays:
[1] = SAD study plasma pharmacokinetics; format: in vivo, human; settings: for Cmax / AUC(0-t) / AUC(0-inf) / half-life: human, plasma, oral; for Cmax: Cmax GM (CV%); for AUC(0-t): AUC0–t GM (CV%); for AUC(0-inf): AUC0–∞ GM (CV%)
In short: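 Young subjects (8 per panel, 3:1 active:placebo) received single oral 10–1200 mg doses as solution or capsule; elderly subjects received 900 mg. Panel 4 was dosed fasted, after a high-fat meal, or 2 h after 40 mg famotidine. Plasma drug was measured by validated LC-MS/MS with noncompartmental analysis.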

[2] = SAD study CSF pharmacokinetics; format: in vivo, human
In short: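 In panel 9, 15 healthy subjects received a single 900-mg dose or placebo (2:1) in the fasted state. CSF was drawn by lumbar cannulation at −1, 0, 2, 4, 6, 8, 12, 15, 18 and 24 h postdose, using polypropylene ware and a pump without a filter. Samples were stored at −80°C, and drug was measured by validated LC-MS/MS.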

[3] = system: CSF Aβ peptides; assay: MAD study pharmacodynamic effects on CSF Aβ peptides; format: in vivo, human
[4] = system: CSF Aβ peptides; assay: SAD study pharmacodynamic effects on CSF Aβ peptides; format: in vivo, human
In short: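 After a single oral dose, CSF was drawn by lumbar cannulation at −1 to 24 h postdose, with predose samples taken at 7–10 AM, and stored at −80°C in polypropylene. Aβ38/40/42 and total Aβ were measured by MSD immunoassay and Aβ37 by 6E10 sandwich immunoassay, in duplicate. Other Aβ fragments were measured by LC-MS/MS (LLOQ 30 pg/ml).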

[5] = molecular target: T1, CYP3A4 (Homo sapiens, UniProt P08684); assay: Preclinical CYP3A4 time-dependent inhibition, induction and metabolism; format: in vitro ADME
T1 sequence (P08684 whole entry): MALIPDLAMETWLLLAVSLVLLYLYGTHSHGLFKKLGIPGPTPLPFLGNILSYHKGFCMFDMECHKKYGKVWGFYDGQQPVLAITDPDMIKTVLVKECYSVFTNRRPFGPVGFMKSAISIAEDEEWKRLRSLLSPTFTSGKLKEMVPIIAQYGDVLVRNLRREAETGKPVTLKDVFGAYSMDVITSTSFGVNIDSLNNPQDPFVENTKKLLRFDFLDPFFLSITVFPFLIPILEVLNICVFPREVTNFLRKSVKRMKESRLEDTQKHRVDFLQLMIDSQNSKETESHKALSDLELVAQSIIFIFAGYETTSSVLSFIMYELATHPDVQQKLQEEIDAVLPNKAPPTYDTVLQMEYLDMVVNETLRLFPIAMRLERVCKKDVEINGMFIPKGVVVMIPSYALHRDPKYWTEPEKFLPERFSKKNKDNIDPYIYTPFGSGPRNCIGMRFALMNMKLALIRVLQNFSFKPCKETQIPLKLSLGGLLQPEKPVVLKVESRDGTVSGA

[6] = MAD study safety and tolerability; format: in vivo, human
In short: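 Multiple-dose healthy young and elderly subjects were assessed by vital signs, physical examination, 12-lead ECG and clinical laboratory tests. AEs were spontaneously reported or elicited, and their onset, duration, intensity, seriousness, relatedness and action taken were recorded. AEs were coded by MedDRA 12.1 system organ class and preferred term. Columbia suicidality ratings were also collected.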

[7] = system: brain Aβ42; design: species or system human; settings: single 900-mg dose
[8] = molecular target: T1, CYP3A4; assay: Plasma 4βHC biomarker of CYP3A4 in the MAD study; format: in vivo; settings: any treatment cohort of the MAD study
In short: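 During once-daily multiple dosing, plasma 4β-hydroxycholesterol was quantified by validated LC-MS/MS (LLOQ 2 ng/ml for 50 μl plasma). 4α-Hydroxycholesterol and total cholesterol were measured as normalisation factors.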

[9] = system: CSF Aβ42; assay: Indirect-response simulation of CSF Aβ42 lowering from MAD exposure-response; design: species or system human; settings: MAD exposure-response model, Fig. 3F
[10] = system: brain and CSF Aβ42 and Aβ40; settings: rats; ref Toyn et al., 2016; cited from earlier work
[11] = system: brain and CSF Aβ42 and Aβ40; settings: dogs; ref Toyn et al., 2016; cited from earlier work
[12] = SAD panel 4, 2 hours after 40 mg famotidine
[13] = both, 300 mg, SAD panel 4, 300 mg, fasted
[14] = both, 900 mg, SAD panel 8, 900 mg, elderly

## CNc1nc(Nc2ccc(-n3cnc(C)n3)c(OC)c2)nc2c1CC[C@H]2c1ccc(F)cc1 [BMS-932481, (S)-7-(4-fluorophenyl)-N2-(3-methoxy-4-(3-methyl-1H-1,2,4-triazol-1-yl)phenyl)-N4-methyl-6,7-dihydro-5H-cyclopenta[d]pyrimidine-2,4-diamine]
[1]; 900 mg single dose, range 3.4–4.3
  higher Cmax in elderly than normal healthy young: 3.8 fold
[1]; SAD
  Between-subjects variability: 27%–83
[1]; [12]
  increase of AUC with famotidine (change in gastric pH): approximately 15%
  increase of Cmax with famotidine (change in gastric pH): 60%
[1]; both, 10 mg, SAD panel 1, 10 mg single dose
  Cmax: 11 ng/mL
[1]; both, 30 mg, SAD panel 2, 30 mg single dose
  Cmax: 49 ng/mL
[1]; [13]
  AUC(0-t): 8570 ng·h/mL
  AUC(0-inf): 8750 ng·h/mL
  Cmax: 325 ng/mL
[1]; both, 300 mg, t1/2 Mean (S.D.), SAD panel 4, 300 mg, fasted
  half-life: 20 h
[1]; [14]
  AUC(0-t): 134000 ng·h/mL
  AUC(0-inf): 156000 ng·h/mL
  Cmax: 2870 ng/mL
[1]; both, mean terminal half-life, SAD, healthy young participants
  half-life: 16 to 32 h
[1]; 900 mg, SAD panel 9, 900 mg
  AUC(0-t): 42600 ng·h/mL
  Cmax: 876 ng/mL
[1]; 900 mg, t1/2 Mean (S.D.), SAD panel 9, 900 mg
  half-life: 32 h
[1]; single dose, 10 to 1200 mg, healthy young volunteers
  dose proportionality of plasma exposure: dose proportional
[2]; SAD panel 9, 900 mg
  Tmax Median (Minimum–Maximum): 6 (4–18) h
[2]; human, oral, 900 mg
  AUC(0-t): 97 ng·h/mL
  Cmax: 6.5 ng/mL
  Kp: < 0.01
  Tmax: 6 h
[3]; MAD
  effect on CSF APL1β28 fragment: No effects
  effect on CSF Aβ14 fragment: No effects
[3]; MAD 50 mg, day 28
  Mean decrease in CSF Aβ40, change from baseline: −36%
  Mean decrease in CSF Aβ42, change from baseline: −38%
  increase of CSF Aβ37, of baseline: 292%
[3]; MAD 100 mg, day 28
  Mean decrease in CSF Aβ40, change from baseline: −44%
  Mean decrease in CSF Aβ42, change from baseline: −46%
  increase of CSF Aβ37, of baseline: 518%
[3]; MAD 200 mg, 48, 72 or 96 hours after last dose
  increase of CSF Aβ37, of baseline: 484%–545
[3]; MAD 200 mg, 96 hours after last dose
  CSF Aβ40 and Aβ42 levels four days after the last day of dosing: still significantly reduced
[3]; MAD, 50 mg
  increase of CSF Aβ38: 20%
[3]; MAD, 100 mg
  increase of CSF Aβ38: 69%
[3]; MAD, 200 mg
  increase of CSF Aβ38: 68%
[3]; MAD, especially at the 200-mg dose
  CSF Aβ42/CSF Aβ40 ratio: Trends in lowering
[3]; SAD and MAD (Supplemental Figs. 4C and 5F)
  effect on CSF AB17: slight increases
[3]; at higher dose levels
  effect on total Aβ in CSF: modest decreases
[4]
  effect on CSF Aβ39: appeared to lower
  effect on shorter CSF fragments Aβ14, Aβ15, and Aβ34: no effect
[4]; largely due to higher exposures in elderly
  degree of CSFAβ42 lowering, elderly versus young: greater in elderly than in young
[5]
  metabolizing enzyme: primarily metabolized by CYP3A4
[5]; human
  KI (inactivation): 82.5 µM
[5]; preclinical
  induction of CYP3A4 enzyme activity: weak inducer
[6]; MAD
  ECG- or vital sign–related AEs: no ECG- or vital sign–related AEs
[6]; MAD 50 mg, three of six
  subjects with increases in total bilirubin: 50%
  subjects with low leukocyte counts: 50%
[6]; MAD 100 mg, three of six
  subjects with increases in total bilirubin: 50%
[6]; MAD 200 mg, five of six
  subjects with increases in bilirubin: 83%
[6]; MAD 200 mg, three of six
  subjects with low estimated creatinine clearance: 50%
  subjects with low leukocyte counts: 50%
[6]; MAD, 50 mg
  AEs: 5 (83.3) n (%)
  Deaths: 0 n (%)
  Discontinuation due to AEs: 0 n (%)
  Elevated ALT (marked laboratory abnormality): 0 n (%)
  Elevated bilirubin (marked laboratory abnormality): 3 (50.0) n (%)
  Elevates AST (marked laboratory abnormality): 0 n (%)
  Low hematocrit (marked laboratory abnormality): 1 (16.7) n (%)
  Low hemoglobin (marked laboratory abnormality): 2 (33.3) n (%)
  Low leukocytes (marked laboratory abnormality): 3 (50.0) n (%)
  Low lymphocytes (marked laboratory abnormality): 1 (16.7) n (%)
  Low neutrophils (marked laboratory abnormality): 0 n (%)
  SAEs: 0 n (%)
  Treatment-related AEs: 3 (50.0) n (%)
[6]; MAD, 100 mg
  AEs: 4 (66.7) n (%)
  Deaths: 0 n (%)
  Discontinuation due to AEs: 0 n (%)
  Elevated ALT (marked laboratory abnormality): 0 n (%)
  Elevated bilirubin (marked laboratory abnormality): 3 (50.0) n (%)
  Elevates AST (marked laboratory abnormality): 0 n (%)
  Low hematocrit (marked laboratory abnormality): 1 (16.7) n (%)
  Low hemoglobin (marked laboratory abnormality): 1 (16.7) n (%)
  Low leukocytes (marked laboratory abnormality): 1 (16.7) n (%)
  Low lymphocytes (marked laboratory abnormality): 0 n (%)
  Low neutrophils (marked laboratory abnormality): 1 (16.7) n (%)
  SAEs: 0 n (%)
  Treatment-related AEs: 1 (16.7) n (%)
[6]; MAD, 200 mg
  AEs: 6 (100.0) n (%)
  Deaths: 0 n (%)
  Discontinuation due to AEs: 2 (33.3) n (%)
  Elevated ALT (marked laboratory abnormality): 4 (66.7) n (%)
  Elevated bilirubin (marked laboratory abnormality): 5 (83.3) n (%)
  Elevates AST (marked laboratory abnormality): 2 (33.3) n (%)
  Low hematocrit (marked laboratory abnormality): 0 n (%)
  Low hemoglobin (marked laboratory abnormality): 1 (16.7) n (%)
  Low leukocytes (marked laboratory abnormality): 3 (50.0) n (%)
  Low lymphocytes (marked laboratory abnormality): 0 n (%)
  Low neutrophils (marked laboratory abnormality): 2 (33.3) n (%)
  SAEs: 2 (33.3) n (%)
  Treatment-related AEs: 4 (66.7) n (%)
[6]; MAD, 15 subjects
  subjects with AEs: 83.3%
[6]; MAD, all BMS-932481 doses
  AEs: 15 (83.3) n (%)
  Deaths: 0 n (%)
  Discontinuation due to AEs: 2 (11.1) n (%)
  Elevated ALT (marked laboratory abnormality): 4 (22.2) n (%)
  Elevated bilirubin (marked laboratory abnormality): 11 (61.1) n (%)
  Elevates AST (marked laboratory abnormality): 2 (11.1) n (%)
  Low hematocrit (marked laboratory abnormality): 2 (11.1) n (%)
  Low hemoglobin (marked laboratory abnormality): 4 (22.2) n (%)
  Low leukocytes (marked laboratory abnormality): 7 (38.9) n (%)
  Low lymphocytes (marked laboratory abnormality): 1 (5.6) n (%)
  Low neutrophils (marked laboratory abnormality): 3 (16.7) n (%)
  SAEs: 2 (11.1) n (%)
  Treatment-related AEs: 8 (44.4) n (%)
[6]; MAD, eight subjects
  subjects with treatment-related AEs: 44.4%
[6]; after multiple dosing
  CSF Aβ42 lowering at exposures at which increases in liver enzymes were observed: greater than 70%
[7]
  projected reduction of CSF Aβ42 from baseline: ≥ 50%
[8]
  changes in 4βHC levels: no significant changes
[9]
  decrease of CSF Aβ42 levels within exposures free of liver toxicity findings: ≤ 25%
[10]
  Aβ42 and Aβ40 lowering in both the brain and CSF: dose-dependent
[11]
  Aβ42 and Aβ40 lowering in both the brain and CSF: dose-dependent

— article PMC4931877 (The Journal of Pharmacology and Experimental Therapeutics, 2016)
